The values that follow come from paper PMC4073661 (Journal of Natural Products, 2014).

The subject of series [1] is HT-29 human colon cancer cells. Put plainly: Cytotoxicity against HT-29 cells. The class given is cell-based. The method, boiled down:
(§1)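 Cell growth-inhibition screen with paclitaxel as positive control. Each measurement was run in triplicate, and each value is representative of two independent experiments. IC50 was calculated by nonlinear regression.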

The test system of series [2] is several human cancer cell lines. The note with it: cited from earlier work.
For series [3] the following is noted: cited from earlier work.
Series [4] has as its system KB cells. The note with it: cited from earlier work.
Series [5] relates to P-388 murine lymphocytic leukemia cells. The conditions noted are these: cited from earlier work.
Series [6] relates to KB human epidermoid carcinoma. The note with it: read-out: IC50, KB cell growth; cited from earlier work.
For series [7], the system named is MCF-7S human breast carcinoma. The note with it: read-out: IC50, MCF-7S cell growth; cited from earlier work.
Series [8] deals with CCD-112CoN normal human colon cells. Put plainly: Cytotoxicity against CCD-112CoN cells. It counts as cell-based. The method, boiled down:
as §1

Series [9] concerns SKW-3 chronic lymphoid leukemia cells. The conditions noted are these: cited from earlier work.
In series [10] the test system is HT-29 human colon cancer cell. The note with it: 8-day treatment; cited from earlier work.
The subject of series [11] is caspase-3. The experiment in a line: Caspase-3 activation by Western blot. It counts as cell-based, human. The conditions noted are these: 24 h incubation; 1, 5 and 10 μM; cleaved caspase-3 Western blot. For orientation: Immunoblotting shows a protein as a band on a membrane.
Series [12] has as its system a broad spectrum of normal and tumor cell lines. The conditions noted are these: cited from earlier work.
Series [13] relates to HT-29 cells implanted in immunodeficient NCr nu/nu mice. Put plainly: In vivo hollow fiber assay. The method, boiled down:
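Eight- to nine-week-old mice carrying HT-29 cells in hollow fibers received ip doses once daily on days 3–6 after implantation. Vehicle was diluted with water to 13% DMSO and 25% Cremophor; paclitaxel 5 mg/kg was the positive control. Body weight was recorded daily. Fibers were retrieved on day 7 for modified MTT. Net growth (day 7 − day 0 absorbance) was expressed relative to vehicle; n = 6 control, 3 per treatment.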

In series [14] the target is topo IIα (Homo sapiens, UniProt P11388). The experiment in a line: Topoisomerase II assay. The class given is biochemical. The conditions noted are these: 100 μM.
For series [15], the system named is topoisomerase. The note with it: cited from earlier work.

pIC50: −log10 of the molar value. In brackets after ≈: the same amount, converted by molar mass. Entries after “also recorded” stand apart in the source; their conditions may differ.

One may read the pIC50 as the IC50 on a negative log10 scale, so that one unit is a factor of ten.

Sequence of topo IIα (P11388 whole entry): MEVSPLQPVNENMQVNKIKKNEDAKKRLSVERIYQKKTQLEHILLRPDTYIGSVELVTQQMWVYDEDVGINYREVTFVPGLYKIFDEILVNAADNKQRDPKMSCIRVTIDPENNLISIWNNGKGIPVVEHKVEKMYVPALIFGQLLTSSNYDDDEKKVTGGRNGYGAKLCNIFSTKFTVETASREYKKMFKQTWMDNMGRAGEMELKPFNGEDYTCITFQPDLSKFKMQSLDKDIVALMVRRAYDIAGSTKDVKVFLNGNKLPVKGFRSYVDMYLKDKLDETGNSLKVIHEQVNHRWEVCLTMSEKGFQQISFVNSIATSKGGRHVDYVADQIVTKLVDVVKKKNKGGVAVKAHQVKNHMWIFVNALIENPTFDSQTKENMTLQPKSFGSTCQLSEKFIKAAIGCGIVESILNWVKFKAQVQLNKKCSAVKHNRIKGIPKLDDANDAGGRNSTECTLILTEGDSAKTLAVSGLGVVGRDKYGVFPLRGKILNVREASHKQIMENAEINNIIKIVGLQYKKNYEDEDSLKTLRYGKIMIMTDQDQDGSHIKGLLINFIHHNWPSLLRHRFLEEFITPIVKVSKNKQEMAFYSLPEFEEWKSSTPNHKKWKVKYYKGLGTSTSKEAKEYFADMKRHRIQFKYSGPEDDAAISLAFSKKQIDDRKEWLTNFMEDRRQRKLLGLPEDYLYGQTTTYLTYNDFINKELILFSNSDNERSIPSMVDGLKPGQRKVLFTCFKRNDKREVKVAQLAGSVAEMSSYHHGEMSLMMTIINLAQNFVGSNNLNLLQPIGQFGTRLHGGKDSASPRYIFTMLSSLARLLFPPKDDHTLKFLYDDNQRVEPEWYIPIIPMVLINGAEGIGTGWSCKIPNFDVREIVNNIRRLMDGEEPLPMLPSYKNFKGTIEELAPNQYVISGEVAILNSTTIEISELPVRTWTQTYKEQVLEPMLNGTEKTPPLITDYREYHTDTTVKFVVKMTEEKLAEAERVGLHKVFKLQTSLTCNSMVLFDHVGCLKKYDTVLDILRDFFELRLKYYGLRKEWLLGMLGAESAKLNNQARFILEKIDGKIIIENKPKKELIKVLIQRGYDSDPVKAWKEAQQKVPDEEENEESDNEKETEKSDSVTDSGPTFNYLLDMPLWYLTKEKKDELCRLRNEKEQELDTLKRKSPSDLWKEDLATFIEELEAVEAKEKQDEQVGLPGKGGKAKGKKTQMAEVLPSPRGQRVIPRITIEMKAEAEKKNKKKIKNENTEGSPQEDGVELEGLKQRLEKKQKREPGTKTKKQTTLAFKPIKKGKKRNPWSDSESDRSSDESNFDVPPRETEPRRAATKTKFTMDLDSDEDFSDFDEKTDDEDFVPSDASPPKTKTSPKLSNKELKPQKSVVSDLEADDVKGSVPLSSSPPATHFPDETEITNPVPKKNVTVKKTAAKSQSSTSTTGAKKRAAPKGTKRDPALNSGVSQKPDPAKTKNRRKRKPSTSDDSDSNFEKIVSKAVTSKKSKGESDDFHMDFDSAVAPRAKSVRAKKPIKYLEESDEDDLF

`CC(=O)O[C@H]1C(=O)[C@@]2(C)[C@H]([C@H](OC(=O)c3ccccc3)[C@]3(O)C[C@H](OC(=O)[C@H](O)[C@@H](NC(=O)c4ccccc4)c4ccccc4)C(C)=C1C3(C)C)[C@]1(OC(C)=O)CO[C@@H]1C[C@@H]2O` [paclitaxel]: the pIC50 in series [1] (Homo sapiens, HT-29, read-out: IC50 values toward the HT-29 cells) was 9.00.

On to `COc1ccc(-c2c3c(c(OC)c4cc5c(cc24)OCO5)COC3=O)cc1OC` [chinensinaphthol methyl ether], for which the “cytotoxicity (in words)” value in series [2] was “did not show such activity”.

For Cleistanthoside A tetraacetate, the “IG50 values, cytotoxicity” value in [3] is given as “in the nanomolar range”.

With `COc1cc2c(O[C@@H]3O[C@H](CO)[C@@H](O)[C@H](O)[C@H]3O)c3c(c(-c4ccc5c(c4)OCO5)c2cc1OC)C(=O)OC3` [Compound 5, cleistanthin B], the “cytotoxicity against HT-29 human colon cancer cells (in words)” value in series [1] is “inactive”.

Consider `COc1cc2c(OC3OCC(OC)C(OC)C3O)c3c(c(-c4ccc5c(c4)OCO5)c2cc1OC)C(=O)OC3` (centres unmarked) [Cleistanthin A], for which, in series [4], the “GI50 toward KB cells” value is reported as 5.6 nM.

As for `COc1cc2c(O[C@@H]3OC[C@H](O)[C@H](O)[C@H]3O)c3c(c(-c4ccc5c(c4)OCO5)c2cc1OC)C(=O)OC3` [Acutissimalignan A], the “IC50 toward P-388 cells” value in series [5] is 20 ng/mL (≈ 0.039 µM).

Turning to `COc1cc2c(O[C@@H]3O[C@H](C)[C@@H](O)[C@H](O)[C@H]3O)c3c(c(-c4ccc5c(c4)OCO5)c2cc1OC)C(=O)OC3` [Patentiflorin A], the pIC50 in [6] was 8.40; in series [7], 8.52.

`COc1cc2c(O[C@@H]3OC[C@H](O)[C@H](O)[C@H]3O)c3c(c(-c4ccc5c(c4)OCO5)c2cc1OC)C(=O)OC3` [Compound 4, phyllanthusmin C]: the “cytotoxicity toward CCD-112CoN human normal colon cells (in words)” value in series [8] is recorded as “noncytotoxic”.

With `COc1cc2cc3c(c(-c4ccc5c(c4)OCO5)c2cc1OC)C(=O)CO3` [Justicidin B], in series [9], the “cytotoxicity toward SKW-3 cells (in words)” value was “cytotoxic”.

`COc1cc2c(OC)c3c(c(-c4ccc5c(c4)OCO5)c2cc1OC)C(=O)OC3` [justicidin A]: in series [2], the “IC50 toward several human cancer cell lines” value is 2 to 7 ng/mL and the “cytotoxicity (in words)” value is “highly cytotoxic”.

`COc1cc([C@@H]2c3cc4c(cc3[C@@H](O[C@@H]3O[C@@H]5CO[C@@H](C)O[C@H]5[C@H](O)[C@H]3O)[C@H]3COC(=O)[C@H]23)OCO4)cc(OC)c1O` [etoposide]: in series [10], the “HT-29 cell apoptosis induction” value is reported as “induced HT-29 human colon cancer cell apoptosis”. Further, the “cytotoxicity against HT-29 human colon cancer cells (in words)” value in series [1] was “inactive”. For the same compound, the “caspase-3 activation in HT-29 cells” value in series [11] is “did not induce caspase-3 activation”.

`COc1cc2c(O[C@@H]3O[C@H](CO)[C@@H](O)[C@H](O)[C@H]3O)c3c(c(-c4ccc5c(c4)OCO5)c2cc1OC)C(=O)OC3` [cleistanthin B]: the “selectivity of cytotoxicity, tumor versus normal cell lines (in words)” value in series [12] was “showed cytotoxicity toward human tumor cells selectively”.

As for `COc1cc2c(O[C@@H]3OC[C@H](OC(C)=O)[C@H](OC(C)=O)[C@H]3O)c3c(c(-c4ccc5c(c4)OCO5)c2cc1OC)C(=O)OC3` [Compound 1, 7-O-[(3,4-di-O-acetyl)-α-L-arabinopyranosyl]-4,5-dimethoxy-3′,4′-methylenedioxy-2,7′-cycloligna-7,7′-dieno-9,9′-lactone], the “toxicity in treated mice” value in [13] (5.0-20.0 mg/kg ip once daily for 4 days, NCr nu/nu mice) is reported as “No gross toxicity was observed; also recorded: no signs of toxicity”. Further, in series [13] (10.0, 15.0 or 20.0 mg/kg ip once daily for 4 days, compared with 5 mg/kg ip, NCr nu/nu mice), the “relative HT-29 cell growth in hollow fibers” value was “statistically significantly different”. Moreover, the “activity in in vivo hollow fiber assay” value in series [13] (HT-29 cells implanted in NCr nu/nu mice) is on record as “showed activity”. Besides, in series [8], the “cytotoxicity toward CCD-112CoN human normal colon cells (in words)” value was “noncytotoxic”. Further, the “caspase-3 activation in HT-29 cells” value in series [11] is given as “induced activation of caspase-3”. Further, the “topo IIα inhibition (in words)” value in [14] was “did not inhibit DNA topoisomerase IIα activity”.

On to `COc1cc2c(-c3ccc4c(c3)OCO4)c3c(cc2cc1O)COC3=O` [daurinol], for which the “formation of open circular and linear DNA from topoisomerase-DNA cleavable intermediate” value in [15] was “did not induce the formation of open circular and linear DNA”.
